Data set [1] is described as follows: Drug metabolism in human hepatocytes assessed as CYP450-catalysed oxidative pathway mediated metabolite formation at 10 uM incubated upto 2 hrs by LC/UV/MS analysis. It counts as ADME, cell-based, Hepatocyte. The gist of the method:
(§1)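 Hepatocytes were suspended at 6 × 10^5 viable cells/mL in KHB buffer and given compound at 10 μM. Incubation was 0 and 2 h at 37 °C under 5% CO2, stopped with acetonitrile. After centrifugation, supernatant metabolites were analysed by LC/UV/MS.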

Data set [2] is described as follows: Drug metabolism in rat hepatocytes assessed as amide hydrolysis mediated HC-6 metabolite formation at 10 uM incubated upto 2 hrs by LC/UV/MS analysis. Type of data set: ADME, cell-based, Hepatocyte. In outline:
as §1

Data set [3] in a line: Drug metabolism in rat hepatocytes assessed as amide hydrolysis mediated HC-5 metabolite formation at 10 uM incubated upto 2 hrs by LC/UV/MS analysis. It counts as ADME, cell-based, Hepatocyte. In outline:
as §1

Data set [4] deals with SARS-CoV-2. Nature of the data set: Antiviral activity against SARS coronavirus 2 infected in African green monkey Vero cells assessed as blockade of viral proliferation at 10 uM incubated for 48 hrs by cytopathic effect assay. Type of data set: functional, organism-based. The conditions noted are these: Severe acute respiratory syndrome coronavirus 2.
The test system of data set [5] is SARS-CoV-2. Nature of the data set: Antiviral activity against SARS coronavirus 2 infected in African green monkey Vero cells assessed as blockade of viral proliferation at 25 uM incubated for 48 hrs by cytopathic effect assay. It counts as functional, organism-based. The settings on record: Severe acute respiratory syndrome coronavirus 2.
Data set [6] is described as follows: Inhibition of recombinant C-terminal His-tagged SARS coronavirus 1 3CL protease using Boc-Abu-Tle-Leu-Gln-AMC as substrate incubated for 5 mins by Cheng-Prusoff equation analysis. The arrangement: species or system Severe acute respiratory syndrome-related coronavirus.
Data set [7] concerns SARS-CoV-2. Nature of the data set: Antiviral activity against SARS coronavirus 2 infected in African green monkey Vero cells assessed as reduction in total viral RNA upto 25 uM measured after 24 hrs post-infection by qRT-PCR analysis. Type of data set: functional, organism-based. The settings on record: Severe acute respiratory syndrome coronavirus 2, dose microM <=25, time 24.0 hrs. The gist of the method:
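Total viral RNA in treated, SARS-CoV-2-infected Vero cells was quantified by qPCR. Values are mean ± SEM of three independent experiments.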

Data set [8] is described as follows: Stability in rat plasma assessed as compound degradation incubated for 6 hrs by quadrupole mass spectrometry coupled UFLC analysis. Type of data set: ADME, cell-free. In outline:
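Compound at 1 μM was incubated in rat plasma at 37 °C for 0, 1, 2 and 6 h. Remaining concentration was measured by LC/MS/MS.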

Data set [9] can be described thus: Protein binding in rat plasma incubated for 6 hrs by quadrupole mass spectrometry coupled UFLC analysis. It counts as ADME, cell-free. The settings on record: read-out: PPB.
The target in data set [10] is Cytochrome P450 2C9 (Homo sapiens, UniProt P11712). Nature of the data set: Inhibition of CYP2C9 in human liver microsome at 10 uM. It counts as toxicity. The conditions noted are these: microsomes. In outline: (§2)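 Human liver microsomes (0.1 mg protein/mL) were mixed with compound at 10 μM and probe substrates in phosphate buffer pH 7.4: tacrine (CYP1A2), paclitaxel (2C8), tolbutamide (2C9), dextromethorphan (2D6) and midazolam (3A4). Reactions were started with an NADPH-generating system, run 10 min at 37 °C and stopped with acetonitrile. Metabolites were measured by LC/MS/MS and activity expressed as % remaining versus the no-inhibitor control.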
Cytochrome P450 2C9, sequence (P11712 whole entry): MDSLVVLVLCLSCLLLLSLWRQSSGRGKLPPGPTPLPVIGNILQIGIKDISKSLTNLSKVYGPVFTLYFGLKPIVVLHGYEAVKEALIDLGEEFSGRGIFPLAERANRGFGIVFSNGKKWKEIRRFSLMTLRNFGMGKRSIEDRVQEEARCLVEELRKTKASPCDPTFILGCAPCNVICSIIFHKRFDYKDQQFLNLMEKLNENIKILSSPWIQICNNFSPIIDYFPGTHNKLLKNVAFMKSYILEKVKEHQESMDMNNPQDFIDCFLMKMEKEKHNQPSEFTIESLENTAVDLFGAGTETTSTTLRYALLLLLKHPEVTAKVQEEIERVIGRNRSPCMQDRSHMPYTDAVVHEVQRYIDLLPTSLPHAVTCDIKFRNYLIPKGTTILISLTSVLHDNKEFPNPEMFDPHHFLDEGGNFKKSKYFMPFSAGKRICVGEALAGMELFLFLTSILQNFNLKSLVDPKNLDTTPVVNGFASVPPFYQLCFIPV

The target of data set [11] is Cytochrome P450 3A4 (Homo sapiens, UniProt P08684). Nature of the data set: Inhibition of CYP3A4 in human liver microsome at 10 uM. The settings on record: microsomes. It counts as toxicity. In outline: as §2
Cytochrome P450 3A4, sequence (P08684 whole entry): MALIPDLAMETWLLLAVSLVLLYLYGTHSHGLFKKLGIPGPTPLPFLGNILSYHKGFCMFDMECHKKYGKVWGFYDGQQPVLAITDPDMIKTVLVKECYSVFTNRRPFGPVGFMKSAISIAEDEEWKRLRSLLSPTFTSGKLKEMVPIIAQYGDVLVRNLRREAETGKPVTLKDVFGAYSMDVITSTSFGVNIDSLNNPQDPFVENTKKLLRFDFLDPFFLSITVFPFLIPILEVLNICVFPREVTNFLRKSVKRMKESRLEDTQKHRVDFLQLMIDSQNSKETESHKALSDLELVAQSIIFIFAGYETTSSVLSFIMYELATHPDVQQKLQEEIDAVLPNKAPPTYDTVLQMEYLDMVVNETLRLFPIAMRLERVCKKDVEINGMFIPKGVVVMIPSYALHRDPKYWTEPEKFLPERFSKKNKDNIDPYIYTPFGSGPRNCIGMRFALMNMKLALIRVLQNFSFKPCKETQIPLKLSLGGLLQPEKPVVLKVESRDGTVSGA
The target in data set [12] is Cytochrome P450 2D6 (Homo sapiens, UniProt P10635). Nature of the data set: Inhibition of CYP2D6 in human liver microsome at 10 uM. It counts as toxicity. The settings on record: microsomes. In outline:
as §2

The nature of data set [13]: Cmax in overnight-fasted Wistar rat at 0.5 mg/kg, po measured upto 7 hrs by quadrupole mass spectrometry coupled UFLC analysis. Type of data set: ADME, organism-based. The arrangement: route oral, dose 0.5 mg/kg, time <=7. The settings on record: in vivo. The gist of the method:
(§3)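 Conscious, freely moving male Wistar rats received compound in saline at 4 mL/kg, either i.v. via jugular vein at 0.1 mg/kg or by oral gavage at 0.5 mg/kg. Cannula blood was sampled up to 7 h and plasma measured by LC-MS/MS. Analysis was noncompartmental (trapezoidal AUC); Cmax and tmax were taken as observed, and t1/2 from log-linear terminal regression over at least 3 points. Mean ± SD, n = 5.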

Data set [14] is described as follows: Tmax in overnight-fasted Wistar rat at 0.5 mg/kg, po measured upto 7 hrs by quadrupole mass spectrometry coupled UFLC analysis. Type of data set: ADME, organism-based. The settings on record: in vivo. The gist of the method: as §3
Data set [15] can be described thus: AUC (0 to infinity) in overnight-fasted Wistar rat at 0.1 mg/kg, iv measured upto 7 hrs by quadrupole mass spectrometry coupled UFLC analysis. The settings on record: in vivo. More on the design: route intravenous, dose 0.1 mg/kg, time <=7. Type of data set: ADME, organism-based. The gist of the method: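 Male Wistar rats, conscious and unrestrained, were given the compound in saline at 4 mL/kg, either as an i.v. bolus via the left jugular vein or by oral gavage. Heparinized blood was drawn from a cannula at set times up to 7 h and the plasma analysed by LC-MS/MS. AUC0–7 and AUC0–∞ came from noncompartmental trapezoidal analysis; mean ± SD, n = 5.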

A short description of data set [16]: Half life in overnight-fasted Wistar rat at 0.1 mg/kg, iv measured upto 7 hrs by quadrupole mass spectrometry coupled UFLC analysis. It counts as ADME, organism-based. The settings on record: in vivo. In outline:
as §3

Data set [17] can be described thus: MRT (total) in overnight-fasted Wistar rat at 0.5 mg/kg, po measured upto 7 hrs by quadrupole mass spectrometry coupled UFLC analysis. The conditions noted are these: in vivo. Type of data set: ADME, organism-based. In outline: as §3
Data set [18] can be described thus: Apparent total clearance in overnight-fasted Wistar rat at 0.5 mg/kg, po measured upto 7 hrs by quadrupole mass spectrometry coupled UFLC analysis. Type of data set: ADME, organism-based. The conditions noted are these: in vivo, read-out: CLt/F (converted). The gist of the method:
as §3

A short description of data set [19]: Volume of distribution in overnight-fasted Wistar rat at 0.1 mg/kg, iv measured upto 7 hrs by quadrupole mass spectrometry coupled UFLC analysis. It counts as ADME, organism-based. The settings on record: in vivo. The gist of the method:
as §3

Data set [20] in a line: Oral bioavailability in overnight-fasted Wistar rat at 0.5 mg/kg and measured upto 7 hrs by quadrupole mass spectrometry coupled UFLC analysis. The conditions noted are these: in vivo. It counts as ADME, organism-based. In outline:
as §3

A short description of data set [21]: Apparent permeability in human Caco-2 monolayer cells at 1 uM and measured upto 120 mins by LC-MS/MS analysis. Type of data set: ADME, cell-based. The gist of the method: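 Caco-2 monolayers were grown 21 days on 3.0 μm-pore inserts. They were preincubated 30 min at 37 °C in HBSS with 10 mM HEPES, pH 7.4, and TEER was checked before and after. Transport of compound at 1 μM was run at 37 °C, quantified by LC-MS/MS, and converted to apparent permeability.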

A short description of data set [22]: Drug metabolism in human hepatocytes assessed as amide hydrolysis mediated HC-5 metabolite formation at 10 uM incubated upto 2 hrs by LC/UV/MS analysis. It counts as ADME, cell-based, Hepatocyte. The gist of the method: as §1
Data set [23] is described as follows: Drug metabolism in human hepatocytes assessed as amide hydrolysis mediated HC-6 metabolite formation at 10 uM incubated upto 2 hrs by LC/UV/MS analysis. Type of data set: ADME, cell-based, Hepatocyte. The gist of the method: as §1

The source made the active and inactive calls. The calls are words filed in the database; no cut-off is given here.

Cytochrome P450 2D6, sequence (P10635 whole entry): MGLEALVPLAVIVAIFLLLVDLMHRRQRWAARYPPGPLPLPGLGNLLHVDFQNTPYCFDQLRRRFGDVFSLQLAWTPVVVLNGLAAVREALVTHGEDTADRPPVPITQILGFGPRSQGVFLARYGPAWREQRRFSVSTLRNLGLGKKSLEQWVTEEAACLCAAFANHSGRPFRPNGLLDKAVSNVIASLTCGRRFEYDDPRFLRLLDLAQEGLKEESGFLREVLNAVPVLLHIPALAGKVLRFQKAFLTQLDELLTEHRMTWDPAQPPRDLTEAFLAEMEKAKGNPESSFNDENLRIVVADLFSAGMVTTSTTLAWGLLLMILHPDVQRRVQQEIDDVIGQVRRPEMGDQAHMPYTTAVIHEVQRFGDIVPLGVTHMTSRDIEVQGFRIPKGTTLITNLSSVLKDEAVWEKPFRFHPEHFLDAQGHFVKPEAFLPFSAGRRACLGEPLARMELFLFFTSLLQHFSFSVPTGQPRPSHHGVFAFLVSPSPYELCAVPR

For `COc1cccc2[nH]c(C(=O)N[C@@H](CC(C)C)C(=O)N[C@@H](C[C@@H]3CCNC3=O)C(=O)c3nc4ccccc4s3)cc12`, the Drug metabolism result in [1], in data set [2], in data set [3], in data set [22] and in data set [23] was “Metabolite_Detected” in each case. Besides, the outcome in data set [4], in [5] and in [7] was Active. Besides, the Ki in [6] worked out at 6.3 nM. For the same compound, the Stability result in data set [8] is on record as “Stable”. For the same compound, the fraction unbound at 6 h in data set [9] was 0.01. For the same compound, the “inhibition (INH)” value in data set [10] was “Not Active”; in [11], “Not Active”; in data set [12], “Active”. The peak level in data set [13] (Cmax) was 1.08 ng/mL. Also, the Tmax in data set [14] was determined as 0.35 h. This compound had an area under the curve AUC(0-inf) in data set [15] of 19.7 ng·h/mL. The compound further gave a half-life in data set [16] of 2.97 h. The compound also returned an MRT in data set [17] of 13.2 h. Further, the CL/F in data set [18] is 2650 mL/min/kg. The compound also displayed a Vd in data set [19] of 3.51 L/kg. This compound gave a bioavailability in data set [20] of 3.55%. For the same compound, the Papp at 2 h, 1 µM in data set [21] stood at 18.9 ×10⁻⁶ cm/s.

The values above are taken from ChEMBL document CHEMBL5042480, “3CL Protease Inhibitors with an Electrophilic Arylketone Moiety as Anti-SARS-CoV-2 Agents” (J Med Chem, 2022).
